This note sets out measurements from ChEMBL document CHEMBL3867455, “Accelerating the discovery of antibacterial compounds using pathway-directed whole cell screening” (Bioorg Med Chem, 2016).

Substitutions are numbered along the chain they refer to. Converted amounts (≈) assume the structure as drawn. The source made the active and inactive calls. No cut-off for these calls is given here.

The nature of data set [1]: Cytotoxicity against African green monkey Vero cells assessed cell viability at 10 uM relative to control. The format is toxicity, cell-based. Particulars: chlorocebus sabaeus, read-out: Activity.
The subject of data set [2] is T1, Teichoic acid D-alanyltransferase (Staphylococcus aureus), Q53662 [A355E].
T1 sequence (whole entry): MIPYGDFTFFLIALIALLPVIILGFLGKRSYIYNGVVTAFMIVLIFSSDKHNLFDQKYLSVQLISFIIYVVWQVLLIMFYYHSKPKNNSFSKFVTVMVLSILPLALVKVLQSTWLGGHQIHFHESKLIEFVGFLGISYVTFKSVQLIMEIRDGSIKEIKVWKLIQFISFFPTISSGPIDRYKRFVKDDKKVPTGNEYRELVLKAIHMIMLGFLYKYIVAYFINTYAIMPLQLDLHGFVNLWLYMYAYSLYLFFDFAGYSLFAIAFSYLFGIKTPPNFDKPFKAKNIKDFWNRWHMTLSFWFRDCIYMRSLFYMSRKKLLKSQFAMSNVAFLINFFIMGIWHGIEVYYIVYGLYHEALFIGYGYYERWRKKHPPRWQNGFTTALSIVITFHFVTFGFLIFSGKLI
Briefly: Inhibition of DltB A355E mutant in Staphylococcus aureus Newman up to 32 ug/ml after 16 to 18 hrs by spectrophotometric analysis. The settings on record: Staphylococcus aureus subsp. aureus str. Newman. In a few lines: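 Broth-dilution MIC. Overnight cultures of the parent and the resistant mutants (selected in the […] background) were diluted 1:100 and grown in TSB at 30°C to OD600 ~1. They were then normalized to OD600 1 and diluted 1:1000. Compound series were made in DMSO, with 3 µL added to 147 µL of culture for a final 0–32 µg/mL. Plates were held 16–18 h at 30°C and OD600 was read.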

For data set [3], the system named is Staphylococcus aureus subsp. aureus str. Newman. Briefly: Inhibition of DltB in Taro-deficient Staphylococcus aureus Newman at 1 ug/ml after 16 to 18 hrs. In a few lines:
(§1)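 S. aureus overnight cultures (Newman WT, Newman ΔtarO, SEJ1 ΔltaS, RN4220 ΔypfP) diluted 1:100 in TSB and grown to OD600 ~1. Cultures were normalized to OD600 1 and diluted 1:1000. A DMSO compound dilution series was added to give final 0–32 µg/mL. Plates were incubated at 30°C for 16–18 h, then growth was read as OD600.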

Data set [4] relates to Staphylococcus aureus subsp. aureus USA300. Briefly: Inhibition of DltB tn::1050 mutant in Staphylococcus aureus USA300 JE2 at 1 ug/ml after 16 to 18 hrs.
Data set [5] relates to Staphylococcus aureus subsp. aureus str. Newman. Description: Inhibition of DltB in Staphylococcus aureus Newman assessed as suppression of 14C-D-Ala incorporation into LTA up to 16 ug/ml preincubated for 30 mins followed by 14C-D-Ala addition after 30 mins by PAGE autoradiography. In a few lines: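 S. aureus Newman overnight culture diluted 1:100 and grown in TSB at 30°C to OD600 0.6. Cells were resuspended in 0.25X TSB pH 6.0 with 200 µg/mL D-cycloserine and compound at 0–16 µg/mL (eight levels), then held 30 min at 30°C, 300 rpm. Cells were then resuspended in the same buffer with compound plus 14C-D-Ala for a further 30 min. Lysates were boiled in SDS buffer and run on 4–20% Tris-glycine PAGE, then autoradiographed for labelled LTA.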

Data set [6] has as its system Staphylococcus aureus subsp. aureus RN4220. Briefly: Inhibition of DltB in ypfP-deficient Staphylococcus aureus RN4220 at 1 ug/ml after 16 to 18 hrs. In a few lines: as §1
For data set [7], the system named is Staphylococcus aureus. Description: Inhibition of DltB in ltaS-deficient Staphylococcus aureus SEJ1 at 1 ug/ml after 16 to 18 hrs. Put shortly: as §1
Data set [8] can be described thus: Cytotoxicity against African green monkey Vero cells assessed cell viability at 2.5 uM relative to control. The format is toxicity, cell-based. The settings on record: chlorocebus sabaeus, read-out: Activity.
Data set [9] relates to T2, Teichoic acid D-alanyltransferase (Staphylococcus aureus), Q53662 [S175T].
T2 sequence (whole entry): T1 sequence (whole entry) with S175T, E355A
Briefly: Inhibition of DltB S175T mutant in Staphylococcus aureus Newman up to 32 ug/ml after 16 to 18 hrs by spectrophotometric analysis. The settings on record: Staphylococcus aureus subsp. aureus str. Newman.

A short description of data set [10]: Cytotoxicity against African green monkey Vero cells assessed cell viability at 1.3 uM relative to control. The data set is classed as toxicity, cell-based. The settings on record: chlorocebus sabaeus, read-out: Activity.
Data set [11] can be described thus: Cytotoxicity against African green monkey Vero cells assessed cell viability at 5 uM relative to control. Particulars: chlorocebus sabaeus, read-out: Activity. The data set is classed as toxicity, cell-based.
In data set [12] the test system is Staphylococcus aureus. Description: Inhibition of DltB in ltaS-deficient Staphylococcus aureus SEJ1 at 5 ug/ml after 16 to 18 hrs. Put shortly:
as §1

For data set [13], the system named is Staphylococcus aureus subsp. aureus RN4220. Description: Inhibition of DltB in ypfP-deficient Staphylococcus aureus RN4220 at 5 ug/ml after 16 to 18 hrs. Put shortly: as §1
The subject of data set [14] is Staphylococcus aureus subsp. aureus str. Newman. Briefly: Inhibition of DltB in Taro deficient Staphylococcus aureus Newman at 5 ug/ml after 16 to 18 hrs. In a few lines: as §1
In data set [15] the test system is Staphylococcus aureus. Description: Antibacterial activity against wild type Staphylococcus aureus Newman at 5 ug/ml after 16 to 18 hrs. The format is functional. Put shortly:
as §1

Data set [16] has as its system Staphylococcus aureus subsp. aureus USA300. Briefly: Inhibition of DltB tn::1050 mutant in Staphylococcus aureus USA300 JE2 at 5 ug/ml after 16 to 18 hrs.

On to `COc1ccc(-c2csc(NC(=O)/C=C/c3cccs3)n2)c(OC)c1`, for which the viability at 10 µM in [1] is 106%. Moreover, the results for the MIC in data set [2] and in data set [9] were over 32 µg/mL and 0.5 µg/mL (≈ 1.34 µM), respectively. Also, the inhibition entry in data set [3], in data set [4], in data set [5], in data set [6] and in data set [7] was “Active” in each case. Further, in data set [8], the viability at 2.5 µM came to 106%. Also, in data set [10], the viability at 1.3 µM came to 106%. Besides, the viability at 5 µM in data set [11] turned out to be 106%.

Turning to `COc1cc(NS(C)(=O)=O)ccc1Nc1c2ccccc2nc2ccccc12`, the MIC is 2 µg/mL (≈ 5.08 µM) in data set [2] and over 32 µg/mL in [9]. Further, the inhibition result in data set [12], in data set [13], in [14] and in [16] was “Active” throughout. Also, the result in [15] was Active.
